Test results as given in PubChem BioAssay AID449754 (Broad Institute, 2010).
Results filed as inconclusive are left out. Calls of active or inactive are those of the source.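 Rule for the calls: active = compounds whose fitted caspase activation AC50 is no more than tenfold above the top tested dose; inconclusive = flat fit with 30 to 70% activity, or a failed fit; inactive = the rest.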

Test system: MEF Bax/Bak KO A1-BIM, caspase-Glo luminescence, 3 h
Assay: caspase activation in Bax/Bak-deficient MEFs, dose response, counter-screen for A1 inhibitor project, cell-based, Bax-Bak knockout MEF, A1-2A-BIM, luminescence (AID 449754);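 note: counterscreen where caspase activation signals off-target toxicity not A1 inhibition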
Outline: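 Material: Bax/Bak-knockout mouse embryonic fibroblasts expressing A1-2A-BIM | Quantity: 2500 cells per well, seeded one day before compound | Buffer or medium: RPMI-1640, 10% FBS | Incubation: 3 h compound at 37 °C, 1 h detection at RT | Signal: CaspaseGlo luminescence, reagent diluted 1:1 in 50 mM HEPES | Evaluation: Caspase activity from luminescent signal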

Compound	AC50
O=C(Nc1ccc(-c2nc3cc(NC(=O)c4cccs4)ccc3o2)cc1)c1cccs1	> 35 µM (inactive)
Cc1cc(C)cc(NC(=O)/C(C#N)=C/c2cn(CC(=O)NCc3ccco3)c3ccccc23)c1	6.71 µM
Cc1ccc(NC(=O)c2ccc(N/N=C/c3cccc(O)c3)c([N+](=O)[O-])c2)cc1	27.3 µM
CCS(=O)(=O)c1ncc(Cl)c(C(=O)Nc2ccc(S(=O)(=O)N3CCC(C)CC3)cc2)n1	> 35 µM (inactive)
COc1ccc(-c2c(C#N)c(N)nc(Sc3ccc(Cl)cc3)c2C#N)cc1	> 35 µM (inactive)
COc1ccccc1C(=O)Nc1ccnn1C1CCN(Cc2cn(C)c3ccccc23)CC1	> 35 µM (inactive)
O=C(Nc1ccc2oc(-c3cccc(F)c3)nc2c1)c1ccccc1F	> 35 µM (inactive)
CCOc1cccc(C(=O)Nc2cccc(-c3nnc(-c4ccc(C)cc4)o3)c2)c1	35.7 µM
Cc1cc(NC(=O)CSc2nc3cc(Cl)ccc3c(=O)n2Cc2ccco2)no1	> 35 µM (inactive)
CSC[C@@H]1NC(=S)N(c2ccc(C)cc2)C1=O	> 35 µM (inactive)
Cc1cccc(CS(=O)(=O)c2ncc(Cl)c(C(=O)Nc3nnc(C(C)C)s3)n2)c1	> 35 µM (inactive)
Cc1cc(C(=O)CCl)c(C)n1CCc1ccc(Cl)cc1	> 35 µM (inactive)
COc1cc(NC(=O)c2cccs2)ccc1NC(=O)c1cc2ccccc2o1	> 35 µM (inactive)
COc1ccc(C(=O)/C=C/C(=O)N(CC(=O)NC2CCCCC2)Cc2cccs2)c(O)c1	> 35 µM (inactive)
O=C(Nc1ccc2oc(-c3ccccc3)nc2c1)c1ccccc1F	> 35 µM (inactive)
COc1ccc(OC)c(NC(=O)c2cc(-c3cc(C)ccc3O)n[nH]2)c1	> 35 µM (inactive)
COc1cc2ncnc(NCc3ccc(F)cc3)c2cc1OC	> 35 µM (inactive)
Cc1c(CCOC(=O)c2ccc(N3CCOCC3)c([N+](=O)[O-])c2)sc[n+]1CC#N	> 35 µM (inactive)
CCN(C(=O)CCN1C(=O)c2ccccc2S1(=O)=O)c1ccccc1	> 35 µM (inactive)
CN(C)CCCN(C(=O)c1ccc(S(=O)(=O)N2CCc3ccccc3C2)cc1)c1nc2ccc(F)cc2s1	> 35 µM (inactive)
COc1ccc2c(-c3cc4ccc(OCc5ccc(F)cc5)cc4oc3=O)cc(=O)oc2c1	36.6 µM
Cc1ccc2nc(N(CCCN(C)C)C(=O)c3ccc(S(=O)(=O)N4CCc5ccccc5C4)cc3)sc2c1	> 35 µM (inactive)

Compound	AC50
Nc1nc(F)nc2c1ncn2[C@@H]1O[C@H](CO)[C@@H](O)[C@H]1O	> 35 µM (inactive)
C=C1/C=C(\C)[C@](C)(O)C[C@H](O)CC(=O)[C@H](O)[C@@H](O)[C@H](C)C[C@H](C)OC(=O)/C(C)=C/CC/C=C/[C@@H]2O[C@H]2C[C@H](C)C1	> 35 µM (inactive)
CC(C)(C)C1CCc2onc(C(=O)Nc3cccc(O)c3)c2C1 (centres undefined)	> 35 µM (inactive)
CC(=O)Nc1ccc(NC(=O)C(=O)NCC(c2ccco2)N2CCc3ccccc32)cc1 (centres undefined)	35.8 µM
COc1cc(CN2CCN(c3cc(C)ccc3C)CC2)ccc1O	> 35 µM (inactive)
CCOc1ccc(NCc2cccn2-c2nnc(N3CCC(C(=O)NCCCN4CC(C)CC(C)C4)CC3)s2)cc1 (centres undefined)	> 35 µM (inactive)
Cc1ccc2c(c1)C(=O)C(=O)N2Cc1ccc(Br)cc1	> 35 µM (inactive)
Cc1nc(SCc2nc3c([N+](=O)[O-])cccc3[nH]2)c2oc3ccccc3c2n1	> 35 µM (inactive)
COc1cc(NC(=O)c2ccccc2)c(OC)cc1NC(=O)Cc1ccc(Br)cc1	> 35 µM (inactive)
Cc1occc1-c1nnc(SCC(=O)NCCc2ccccc2)n1Cc1ccccc1	> 35 µM (inactive)
O=C(Nc1ccc([N+](=O)[O-])cc1)c1nc[nH]c1C(=O)NC1CCCCC1	> 35 µM (inactive)
O=C(N/C=N/OCc1ccc(Cl)cc1Cl)NOCc1ncc(C(F)(F)F)cc1Cl	> 35 µM (inactive)
CC(=O)Nc1ncnc2c1c(-c1ccc(Cl)cc1)nn2C(C)(C)C	> 35 µM (inactive)
O=C(Nc1ccc(Cl)cc1Cl)c1cccc(N2C(=O)C=CC2=O)c1	> 35 µM (inactive)
CCOC(=O)C(C(=O)OCC)c1cc(Br)c2noc3c2c1C(=O)c1ccccc1-3	> 35 µM (inactive)
CC(=O)Nc1sc(N/N=C\c2cccc(Cl)c2)nc1-c1cccs1	> 35 µM (inactive)
CCc1ccccc1NC(=O)C(CC)Sc1nc2cc3c(cc2c(=O)n1Cc1ccco1)OCO3 (centres undefined)	> 35 µM (inactive)
Cc1ccc(NC(=S)NC(NC(=O)Cc2cccc3ccccc23)C(Cl)(Cl)Cl)cc1 (centres undefined)	22.9 µM
O=C(NCc1ccccc1Cl)c1cccc2c1C(=O)c1ccc(-c3ccc(OC(F)(F)F)cc3)cc1S2(=O)=O	> 35 µM (inactive)
CCCCNC(=S)N/N=C/c1ccc(OCC(=O)Nc2c(C)cc(C)cc2C)c(OC)c1	> 35 µM (inactive)
Cc1ccc(CS(=O)(=O)c2ncc(Cl)c(C(=O)Nc3nnc(C(C)C)s3)n2)cc1	> 35 µM (inactive)
CCOC(=O)N1C(=O)[C@@](c2ccc(Cl)cc2)(C(C)C)N1C(=O)OCC	35.1 µM

Compound	AC50
COCc1cc(C)nc(SCC(=O)Nc2nc(C)cs2)c1C#N	> 35 µM (inactive)
CC(C)(C)c1ccc2c(c1)OC(C(=O)N/N=C\c1ccc[nH]1)CO2 (centres undefined)	> 35 µM (inactive)
CC[C@H]1CN2CCc3cc(OC)c(OC)cc3[C@@H]2C[C@@H]1C[C@H]1NCCc2cc(OC)c(OC)cc21	> 35 µM (inactive)
Cc1ccc(C#N)c(SCC(=O)Nc2nccs2)n1	> 35 µM (inactive)
COc1ccc(C[C@H]2NC[C@H](O)[C@H]2OC(C)=O)cc1	> 35 µM (inactive)
Cc1ccc(NC(=O)CSc2nc3nc(C)c(Br)cc3[nH]2)cc1F	> 35 µM (inactive)
COc1cc(/C=C(/C#N)C(=O)Nc2ccc(Cl)cc2)ccc1Oc1nc(Cl)ncc1F	> 35 µM (inactive)
COc1ccc(-c2nc(NC(=O)c3n[nH]c(=O)c4ccccc34)sc2C)cc1	> 35 µM (inactive)
Cc1ccc(-c2nc(NC(=O)c3nn(C)cc3[N+](=O)[O-])sc2C)cc1	6.29 µM
O=C(NCc1ccccc1Br)c1cccc2c1C(=O)c1ccc(-c3ccc(OC(F)(F)F)cc3)cc1S2(=O)=O	> 35 µM (inactive)
COc1ccc(-c2ccc3c(c2)S(=O)(=O)c2cccc(C(=O)NCCOc4ccccc4)c2C3=O)cc1OC	> 35 µM (inactive)
CC(C)(C)C1C/C(=C/c2ccccn2)C(=O)/C(=C/c2ccccn2)C1 (centres undefined)	8.26 µM
CCn1c(Cl)c(C=O)s/c1=N\S(=O)(=O)c1ccccc1	> 35 µM (inactive)
C#CC(=O)N(c1cc(OC)ccc1OC)C(C(=O)NC1CCCC1)c1cccs1 (centres undefined)	> 35 µM (inactive)
CCS(=O)(=O)c1ncc(Cl)c(C(=O)Nc2ccccc2OC)n1	> 35 µM (inactive)
COc1ccc(NC(=O)C(=O)N/N=C\c2ccc(CNC(=O)C(=O)Nc3ccc(C)c(C)c3)o2)c(OC)c1	32 µM
O=[N+]([O-])/C=C/c1cn(Cc2ccc(Cl)cc2)c2ccccc12	20.7 µM
O=S1(=O)CCOC[C@H](CC2CCCCC2)N1Cc1cccc(Cl)c1	> 35 µM (inactive)
CCc1ccc(Oc2coc3cc(OCC(=O)Nc4cc(C)ccc4C)ccc3c2=O)cc1	> 35 µM (inactive)
COc1cc2cnc(-c3ccccc3)c(-c3cccc(C(F)(F)F)c3)c2cc1OC	> 35 µM (inactive)
